Activity calls are given as the source filed them. The rule behind the calls is not given here.
What was measured:
[1] = Clearance in mouse liver microsomes by LC-MS/MS analysis; assay type: ADME, Microsome
How it was run: (§1)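 Liver microsome incubation. Predicted clearance is derived from a well-stirred model corrected for microsomal and protein binding.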

[2] = Clearance in human liver microsomes by LC-MS/MS analysis; assay type: ADME, Microsome; how it was run: as §1
[3] = molecular target: Cytochrome P450 2D6 (Homo sapiens, UniProt P10635); test: Inhibition of human CYP2D6 using bufuralol as substrate after 10 mins by LC-MS/MS analysis; assay type: ADME
[4] = molecular target: T1, Cytochrome P450 1A2 (Homo sapiens, UniProt P05177); test: Inhibition of human CYP1A2 using phenacetin as substrate after 10 mins by LC-MS/MS analysis; assay type: ADME
T1 sequence (P05177 whole entry): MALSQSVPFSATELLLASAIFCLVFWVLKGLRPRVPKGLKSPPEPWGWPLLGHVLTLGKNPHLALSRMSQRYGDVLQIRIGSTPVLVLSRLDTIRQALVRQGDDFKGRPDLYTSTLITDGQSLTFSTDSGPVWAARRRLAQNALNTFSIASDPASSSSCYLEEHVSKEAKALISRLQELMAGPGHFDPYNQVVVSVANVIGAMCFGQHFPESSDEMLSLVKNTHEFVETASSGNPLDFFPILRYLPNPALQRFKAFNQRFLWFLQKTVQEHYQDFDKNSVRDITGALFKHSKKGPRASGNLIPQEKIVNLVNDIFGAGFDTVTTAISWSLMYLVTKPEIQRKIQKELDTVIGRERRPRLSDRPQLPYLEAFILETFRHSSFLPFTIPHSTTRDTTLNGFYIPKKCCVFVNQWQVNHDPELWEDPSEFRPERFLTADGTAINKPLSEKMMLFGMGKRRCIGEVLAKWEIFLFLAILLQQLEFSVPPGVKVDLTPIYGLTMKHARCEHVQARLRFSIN

[5] = molecular target: Cytochrome P450 2C19 (Homo sapiens, UniProt P33261); test: Inhibition of human CYP2C19 using S-mephenytoin as substrate after 45 mins by LC-MS/MS analysis; assay type: ADME
[6] = molecular target: T2, Dihydroorotate dehydrogenase (Plasmodium falciparum, UniProt Q54A96); test: Inhibition of Plasmodium falciparum DHODH after 20 mins by 2,6-dichloroindophenol-reduction based assay
T2 sequence (Q54A96 whole entry): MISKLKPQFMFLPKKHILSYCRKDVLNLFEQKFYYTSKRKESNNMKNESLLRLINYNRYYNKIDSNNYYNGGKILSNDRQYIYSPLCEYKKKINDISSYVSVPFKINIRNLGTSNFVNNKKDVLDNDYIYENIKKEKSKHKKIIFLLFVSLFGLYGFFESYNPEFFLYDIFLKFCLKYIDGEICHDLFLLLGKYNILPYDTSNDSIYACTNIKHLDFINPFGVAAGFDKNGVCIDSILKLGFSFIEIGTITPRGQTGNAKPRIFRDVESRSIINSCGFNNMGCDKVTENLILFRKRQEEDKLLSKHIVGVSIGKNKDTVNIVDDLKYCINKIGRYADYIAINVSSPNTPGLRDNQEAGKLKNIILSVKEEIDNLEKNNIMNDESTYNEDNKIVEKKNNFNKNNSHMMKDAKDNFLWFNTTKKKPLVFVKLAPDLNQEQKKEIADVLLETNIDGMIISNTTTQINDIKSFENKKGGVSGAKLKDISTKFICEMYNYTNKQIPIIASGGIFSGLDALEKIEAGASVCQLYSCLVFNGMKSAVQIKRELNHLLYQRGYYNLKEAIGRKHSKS

[7] = tested on: Plasmodium berghei; test: Inhibition of Plasmodium berghei DHODH after 20 mins by 2,6-dichloroindophenol-reduction based assay
[8] = molecular target: Dihydroorotate dehydrogenase (quinone), mitochondrial (Homo sapiens, UniProt Q02127); test: Inhibition of human DHODH after 20 mins by 2,6-dichloroindophenol-reduction based assay
[9] = molecular target: Cytochrome P450 2C9 (Homo sapiens, UniProt P11712); test: Inhibition of human CYP2C9 using diclofenac as substrate after 10 mins by LC-MS/MS analysis; assay type: ADME
[10] = tested on: Plasmodium falciparum; test: Antiplasmodial activity against Plasmodium falciparum Dd2 infected in […] after 72 hrs by SYBR green assay; assay type: functional, organism-based; conditions: Dd2, 72 h
[11] = tested on: Plasmodium vivax; test: Inhibition of Plasmodium vivax DHODH after 20 mins by 2,6-dichloroindophenol-reduction based assay
[12] = tested on: Plasmodium falciparum; test: Antiplasmodial activity against Plasmodium falciparum 3D7 infected in […] after 72 hrs by SYBR green assay; assay type: functional, organism-based; conditions: 3D7, 72 h
[13] = molecular target: Cytochrome P450 3A4 (Homo sapiens, UniProt P08684); test: Inhibition of human CYP3A4 using midazolam as substrate after 5 mins by LC-MS/MS analysis; assay type: ADME
[14] = molecular target: Voltage-gated inwardly rectifying potassium channel KCNH2 (Homo sapiens, UniProt Q12809); test: Inhibition of human ERG expressed in CHOK1 cells by whole cell voltage clamp assay; assay type: cell-based, CHO-K1
Chain of Voltage-gated inwardly rectifying potassium channel KCNH2 (Q12809 whole entry): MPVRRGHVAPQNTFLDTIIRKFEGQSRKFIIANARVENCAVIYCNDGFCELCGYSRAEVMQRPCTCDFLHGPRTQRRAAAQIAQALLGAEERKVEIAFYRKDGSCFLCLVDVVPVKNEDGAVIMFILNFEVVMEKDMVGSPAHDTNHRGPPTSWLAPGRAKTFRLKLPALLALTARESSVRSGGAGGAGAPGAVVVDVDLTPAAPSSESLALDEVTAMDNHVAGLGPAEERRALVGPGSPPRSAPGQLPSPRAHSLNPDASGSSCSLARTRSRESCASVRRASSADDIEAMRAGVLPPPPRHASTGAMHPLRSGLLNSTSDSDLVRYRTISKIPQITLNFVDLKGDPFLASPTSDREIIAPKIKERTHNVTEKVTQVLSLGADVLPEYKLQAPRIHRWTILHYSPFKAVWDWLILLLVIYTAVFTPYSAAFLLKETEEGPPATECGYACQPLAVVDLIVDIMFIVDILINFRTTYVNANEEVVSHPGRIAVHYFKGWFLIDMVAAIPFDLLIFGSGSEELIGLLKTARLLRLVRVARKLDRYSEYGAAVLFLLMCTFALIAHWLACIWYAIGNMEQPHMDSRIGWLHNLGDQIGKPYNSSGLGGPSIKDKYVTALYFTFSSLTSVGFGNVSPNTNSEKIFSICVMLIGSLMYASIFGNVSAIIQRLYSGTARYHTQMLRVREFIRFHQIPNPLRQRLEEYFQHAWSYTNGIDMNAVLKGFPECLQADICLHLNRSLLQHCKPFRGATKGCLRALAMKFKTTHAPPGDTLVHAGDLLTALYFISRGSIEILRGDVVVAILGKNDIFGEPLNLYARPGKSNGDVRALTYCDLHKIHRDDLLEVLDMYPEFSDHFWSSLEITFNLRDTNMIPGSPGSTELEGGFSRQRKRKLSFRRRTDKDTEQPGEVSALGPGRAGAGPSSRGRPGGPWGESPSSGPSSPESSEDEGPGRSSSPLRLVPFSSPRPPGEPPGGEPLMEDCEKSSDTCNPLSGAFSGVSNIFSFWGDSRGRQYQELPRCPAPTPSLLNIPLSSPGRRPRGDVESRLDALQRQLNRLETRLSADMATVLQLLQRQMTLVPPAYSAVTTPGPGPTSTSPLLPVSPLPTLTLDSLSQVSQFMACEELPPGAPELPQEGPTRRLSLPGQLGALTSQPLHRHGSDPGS

Chain of Cytochrome P450 2C9 (P11712 whole entry): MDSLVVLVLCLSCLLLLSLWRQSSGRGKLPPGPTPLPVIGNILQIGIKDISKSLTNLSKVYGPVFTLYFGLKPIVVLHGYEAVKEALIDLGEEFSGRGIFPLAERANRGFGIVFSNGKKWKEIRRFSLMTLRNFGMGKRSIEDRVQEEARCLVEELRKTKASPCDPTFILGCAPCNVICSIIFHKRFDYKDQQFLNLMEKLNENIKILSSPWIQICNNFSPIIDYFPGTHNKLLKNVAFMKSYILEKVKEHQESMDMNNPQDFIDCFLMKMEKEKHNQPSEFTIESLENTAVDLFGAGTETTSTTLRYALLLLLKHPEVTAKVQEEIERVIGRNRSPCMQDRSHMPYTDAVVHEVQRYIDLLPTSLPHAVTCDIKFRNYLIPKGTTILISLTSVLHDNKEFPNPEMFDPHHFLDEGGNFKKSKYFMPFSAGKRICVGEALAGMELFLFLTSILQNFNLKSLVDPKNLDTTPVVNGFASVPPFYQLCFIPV
Chain of Cytochrome P450 3A4 (P08684 whole entry): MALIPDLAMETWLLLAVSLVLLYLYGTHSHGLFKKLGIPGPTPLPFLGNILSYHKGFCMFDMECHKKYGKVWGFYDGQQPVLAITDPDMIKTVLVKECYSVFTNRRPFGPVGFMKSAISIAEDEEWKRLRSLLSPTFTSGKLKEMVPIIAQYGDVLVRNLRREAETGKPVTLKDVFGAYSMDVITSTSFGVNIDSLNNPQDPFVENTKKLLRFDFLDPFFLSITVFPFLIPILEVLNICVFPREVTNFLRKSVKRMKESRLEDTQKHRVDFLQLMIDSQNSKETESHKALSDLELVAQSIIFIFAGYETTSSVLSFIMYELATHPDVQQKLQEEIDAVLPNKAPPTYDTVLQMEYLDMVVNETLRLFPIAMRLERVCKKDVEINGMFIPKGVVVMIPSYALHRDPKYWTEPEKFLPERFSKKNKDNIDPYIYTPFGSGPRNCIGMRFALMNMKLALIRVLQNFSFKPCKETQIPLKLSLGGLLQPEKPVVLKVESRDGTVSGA
Chain of Cytochrome P450 2C19 (P33261 whole entry): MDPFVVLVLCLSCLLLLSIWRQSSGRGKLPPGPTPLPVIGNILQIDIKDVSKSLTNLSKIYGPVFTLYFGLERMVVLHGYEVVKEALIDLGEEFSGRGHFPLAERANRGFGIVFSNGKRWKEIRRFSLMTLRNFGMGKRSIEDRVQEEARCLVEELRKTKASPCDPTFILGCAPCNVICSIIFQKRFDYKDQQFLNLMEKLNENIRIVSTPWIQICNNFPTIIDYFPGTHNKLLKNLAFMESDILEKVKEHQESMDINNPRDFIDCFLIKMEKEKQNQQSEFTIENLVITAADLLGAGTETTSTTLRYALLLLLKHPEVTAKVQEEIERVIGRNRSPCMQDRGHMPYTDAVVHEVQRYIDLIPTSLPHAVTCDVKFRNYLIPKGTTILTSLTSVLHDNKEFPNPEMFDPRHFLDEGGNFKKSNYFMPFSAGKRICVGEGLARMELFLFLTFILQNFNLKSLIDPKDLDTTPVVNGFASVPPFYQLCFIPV
Chain of Dihydroorotate dehydrogenase (quinone), mitochondrial (Q02127 whole entry): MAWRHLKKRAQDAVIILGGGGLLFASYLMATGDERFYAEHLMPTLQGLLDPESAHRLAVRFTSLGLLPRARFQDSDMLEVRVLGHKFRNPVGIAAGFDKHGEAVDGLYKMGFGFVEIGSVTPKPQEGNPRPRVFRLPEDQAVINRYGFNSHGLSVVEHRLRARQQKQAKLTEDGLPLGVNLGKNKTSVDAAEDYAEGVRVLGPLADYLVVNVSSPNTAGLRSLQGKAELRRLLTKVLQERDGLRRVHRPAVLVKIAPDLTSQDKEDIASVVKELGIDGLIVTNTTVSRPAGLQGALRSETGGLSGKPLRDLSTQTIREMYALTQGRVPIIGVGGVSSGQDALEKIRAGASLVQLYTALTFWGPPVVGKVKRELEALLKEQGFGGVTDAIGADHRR
Chain of Cytochrome P450 2D6 (P10635 whole entry): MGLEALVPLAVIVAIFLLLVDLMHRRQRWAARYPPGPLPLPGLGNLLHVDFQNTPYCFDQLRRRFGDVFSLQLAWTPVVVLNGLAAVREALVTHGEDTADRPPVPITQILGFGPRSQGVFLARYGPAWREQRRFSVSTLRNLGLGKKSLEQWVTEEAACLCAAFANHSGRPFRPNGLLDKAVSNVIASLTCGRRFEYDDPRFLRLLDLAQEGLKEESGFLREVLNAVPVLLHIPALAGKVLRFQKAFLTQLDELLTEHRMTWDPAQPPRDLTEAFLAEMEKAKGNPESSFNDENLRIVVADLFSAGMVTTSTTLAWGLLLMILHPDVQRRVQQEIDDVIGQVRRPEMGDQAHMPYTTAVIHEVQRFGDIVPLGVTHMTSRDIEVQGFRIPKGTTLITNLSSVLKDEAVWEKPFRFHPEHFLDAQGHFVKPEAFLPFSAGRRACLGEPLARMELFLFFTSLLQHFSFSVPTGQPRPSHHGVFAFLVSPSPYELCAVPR

- CLhep predicted [1]: 33 mL/min/kg
- CLhep predicted [2]: 4 mL/min/kg
- IC50 [3]: > 10 µM
- IC50 [4]: > 10 µM
- IC50 [5]: > 10 µM
- IC50 [6]: 0.044 µM
- inhibition [7]: Active
- IC50 [8]: > 30 µM
- IC50 [9]: > 10 µM
- IC50 [10]: 0.026 µM
- inhibition [11]: Active
- IC50 [12]: 0.019 µM
- IC50 [13]: > 10 µM
SMILES: Cc1nc2c(OC(F)F)cccc2n1-c1ccc(C(=O)NC2CC2)s1
- IC50 [14]: 28.8 µM
